{"source": "paper PMC8264940", "about": "(ACS Omega, 2021)", "key": {"[1]": {"tested_on": "SD rats", "experiment": "Acute toxicological study", "type": "in vivo, rat"}, "[2]": {"tested_on": "ZDF rats", "experiment": "Antidiabetic study, HbA1c in ZDF rats", "type": "in vivo, rat", "conditions": "for HbA1c-lowering / antidiabetic effect (in words): repeated oral dosing BID, ZDF rats aged 11 to 13 weeks", "method_in_brief": "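Male ZDF rats, 11 weeks old, allocated by HbA1c, fasting blood glucose and body weight. Test compound or metformin suspended in 5% gum Arabic, given orally twice daily and dosed on the latest body weight for 6 weeks. Body weight and food intake monitored. HbA1c measured by analyser, expressed as change from baseline; mean ± SE, n = 16 or 8; compared with vehicle group.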"}, "[3]": {"tested_on": "NaCT-expressing CHO cells", "experiment": "TCA cycle activation assay", "type": "cell-based", "method_in_brief": "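Stably transfected CHO-K1 cells express NaCT (pME18S, then pcDNA3.1(+) vectors); control CHO cells carry vector without the NaCT gene. Cells take up [1,5-14C]citric acid. TCA cycle activation is read as the reduction in residual intracellular radioactivity as the citrate is metabolised. Run with and without antimycin A (complex III inhibitor).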"}, "[4]": {"experiment": "Plasma pharmacokinetic study in SD rats", "conditions": "rat, in vivo", "method_in_brief": "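Male SD rats, 6–7 weeks old; test compound given as oral suspension by body weight, two animals per compound. Tail-vein blood was collected. Plasma was mixed with 10-fold acetonitrile–methanol (1:1), centrifuged, and the supernatant analysed by LC-ESI-MS/MS (C18 column, ammonium acetate/acetonitrile gradient, negative-ion selected reaction monitoring). Plasma detection limit 0.01 μg/mL.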"}, "[5]": {"experiment": "Tissue distribution", "type": "in vivo, rat", "conditions": "2 h after 10 mg/kg p.o., SD rats, mean of 2 animals; detection limit 0.04 μg/g", "method_in_brief": "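Male SD rats, 6–7 weeks old, given test compound as oral suspension, two animals per compound; values are means of 2. Liver and brain homogenates and plasma were mixed with 10-fold acetonitrile–methanol (1:1), centrifuged, and supernatants analysed by LC-ESI-MS/MS in negative-ion SRM mode. Detection limits 0.01 μg/mL (plasma) and 0.04 μg/g (liver, brain).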"}, "[6]": {"tested_on": "HepG2 cells", "experiment": "Oxygen consumption rate", "type": "cell-based, human", "conditions": "in the presence of oligomycin, P < 0.01 vs DMSO"}}, "note": "Where a name gives a salt, the structure may show the parent alone.", "data": [{"molecule": "N#Cc1[nH]nnc1-c1cccc(OCc2cc(C(F)(F)F)ccc2C(F)(F)F)c1", "note": "[Compound 3a, 5-{3-[2,5-Bis(trifluoromethyl)benzyloxy]phenyl}-3H-[1,2,3]triazole-4-carbonitrile]", "values": [{"measurement": "Deaths", "setting": "[1]; 300 mg/kg single dose, after hyperthermia and hyperglycemia", "value": "one of three"}]}, {"molecule": "N#Cc1[nH]nnc1-c1cccc(-c2cc(F)cc(C(F)(F)F)c2)c1", "note": "[Compound 3b, 5-(3′-Fluoro-5′-trifluoromethyl-[1,1-biphenyl]-3-yl)-3H-[1,2,3]triazole-4-carbonitrile]", "values": [{"measurement": "HbA1c-lowering / antidiabetic effect (in words)", "setting": "[2]", "value": "remarkable antidiabetic effect"}, {"measurement": "Doses elevating rectal temperature", "setting": "[1]; single dose, SD rats, 8 h after dosing", "value": "no elevation of rectal temperature was observed"}]}, {"molecule": "N#Cc1[nH]nnc1-c1cc(Cl)cc(/C=C/c2cccc(C(F)(F)F)c2)c1", "note": "[Compound 3c, (E)-5-(3-Chloro-5-(3-(trifluoromethyl)styryl)phenyl)-3H-1,2,3-triazole-4-carbonitrile]", "values": [{"measurement": "In vitro activity relative to compound 1", "setting": "[3]; EC50 of the TCA activation", "value": "one-third"}, {"measurement": "HbA1c-lowering / antidiabetic effect (in words)", "setting": "[2]", "value": "significant HbA1c lowering effect"}, {"measurement": "Metabolite finding in PK study", "setting": "[4]", "value": "a metabolite implying the possibility of future adverse effects was found"}]}, {"molecule": "N#Cc1[nH]nnc1-c1csc(-c2ccc(Cl)cc2)n1", "note": "[Compound 3d, 5-[2-(4-Chlorophenyl)-thiazol-4-yl]-3H-[1,2,3]triazole-4-carbonitrile]", "values": [{"measurement": "HbA1c-lowering / antidiabetic effect (in words)", "setting": "[2]", "value": "prominent"}, {"measurement": "Brain distribution, concentration", "setting": "[5]", "value": "indetectable"}]}, {"molecule": "Cc1sc(-c2ccc(C(F)(F)F)cc2)nc1-c1nn(C)nc1C#N", "note": "[Compound 4, 2-Methyl-5-{5-methyl-2-[4-(trifluoromethyl)phenyl]thiazol-4-yl}-2H-1,2,3-triazole-4-carbonitrile]", "values": [{"measurement": "Activation of the TCA cycle (in words)", "setting": "[3]", "value": "did not occur"}]}, {"molecule": "O=[N+]([O-])c1ccc(O)c([N+](=O)[O-])c1", "note": "[DNP, 2,4-dinitrophenol]", "values": [{"measurement": "Concentration significantly increasing OCR", "setting": "[6]", "value": 40, "unit": "µM"}]}, {"molecule": "N#CC(C#N)=NNc1ccc(OC(F)(F)F)cc1", "note": "[FCCP, Carbonyl cyanide p-trifluoromethoxyphenylhydrazone]", "values": [{"measurement": "Concentration significantly increasing OCR", "setting": "[6]", "value": 0.25, "unit": "µM"}]}, {"molecule": "CN(C)C(=N)N=C(N)N", "note": "[metformin, 1,1-Dimethyl biguanide (metformin) hydrochloride, reference compound]", "values": [{"measurement": "Effect on HbA1c, monotherapy (in words)", "setting": "[2]; 100 mg/kg/day alone, 6-week, ZDF rats", "value": "no effect"}]}, {"molecule": "N[C@@H](CC(=O)N1CCn2c(nnc2C(F)(F)F)C1)Cc1cc(F)c(F)cc1F", "note": "[sitagliptin, Sitagliptin phosphate hydrate, reference compound]", "values": [{"measurement": "Reduction of HbA1c change from the vehicle value", "setting": "[2]; monotherapy 10 mg/kg/day, 6-week, vehicle 2.97% points", "value": 11.4, "unit": "%"}]}]}
